Screening data: PubChem BioAssay, The Scripps Research Institute Molecular Screening Center
procasp7 counter – counter-screen for procaspase-3 activators: activators of human procaspase-7 | 0.093% of 330,000 active | AID 463210 | recombinant procaspase-7, Ac-DEVD-pNA absorbance 405 nm; D23A/D198A/D206A triple mutant, cannot self-cleave; scale: DMSO 0, 5 µM enzyme 100 | activation, % at 8.5 µM;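 active = percent activation above the screen-wide mean plus 3 SD, cut at about 25% in these data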
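Material: Procaspase-7 triple mutant (PC-7 D3A) | Quantity: 2 µM procaspase-7 mutant as dispensed | Reagent: DEVD-pNA substrate | Times: 1 h preincubation, 2 h reaction | Technique: 405 nm absorbance of p-nitroaniline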
HGIII-sPLA2 inh – Blocks human group III sPLA2 activity | QFRET BODIPY PC-A2 liposome hydrolysis, fluorescence | inhibition, % at 12.2 µM | 0.56% of 370,000 active | AID 743126;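 active = inhibition above mean plus 3 SD of compounds lying within the high and low control bounds, cut at about 19% in these data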
proCasp3 act – procaspase-3 (human) activation | P42574 | recombinant procaspase-3 D3A, Ac-DEVD-pNA absorbance 405 nm | activation, % at 8.5 µM | 0.11% of 330,000 active | AID 463141;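 active = activation above the mean of all tested compounds plus 3 SD, cut at about 21% in these data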
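Technique: 405 nm absorbance of p-nitroaniline, reads at 0 and 120 min; Test system: Procaspase-3 D3A mutant; Incubation: 1 h enzyme-compound preincubation, then 2 h substrate reaction, 25 °C; Repeats: singlicate, each compound tested once; Benchmarks: low control DMSO wells, high control DMSO plus 5 µM PC-3 D3A.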
PLCb3 inh – inhibitors of human phospholipase C beta3; Q01970; Purified PLC-beta3, fluorogenic substrate, fluorescence; inhibition, % at 12.2 µM; 0.18% of 370,000 active; AID 720704
PLC-gamma1 inh – PLC-gamma1 (human) inhibition, primary screen; purified PLC-gamma1, fluorogenic substrate, fluorescence; 0.84% of 370,000 active; inhibition, % at 12.2 µM; P19174; in the data active = inhibition above about 9.5%
proCasp7 act trip – counter-screen for procaspase-3 activators: activators of human procaspase-7; AID 488941; shares compounds with proCasp3 act; 210 tested, under 10 active; activation, % at 8.5 µM; recombinant procaspase-7, Ac-DEVD-pNA absorbance; asp23/198/206-to-Ala mutant, cannot self-cleave;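 active = mean activation above a set limit taken from an earlier procaspase-7 screen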
procasp3 conf – procaspase-3 (human) activation, confirmed. shares compounds with proCasp3 act. recombinant PC-3 D3A, Ac-DEVD-pNA absorbance 405 nm; 100% is higher-enzyme control. activation, % at 8.5 µM. 10% of 210 active. AID 488954;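 active = mean activation above a set limit carried over from the earlier primary screen, cut at about 22% in these data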
PC3 dual counter – counter-screen for dual procaspase-3/7 activators: human procaspase-3 activation. recombinant PC-3 D3A, Ac-DEVD-pNA absorbance 405 nm; aspartates 9, 28, 175 changed to alanine; 100% = enzyme control. 290 tested, under 10 active. shares compounds with procasp7 counter. activation, % at 8.5 µM;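 active = mean percent activation across triplicates above a set limit taken from the earlier primary procaspase-3 screen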
PC7 dual conf – activates human procaspase-7, confirming dual procaspase activators | AID 493115 | activation, % at 8.5 µM | recombinant procaspase-7, Ac-DEVD-pNA absorbance 405 nm; D23A/D198A/D206A mutant that cannot self-cleave | shares compounds with procasp7 counter | 290 tested, under 10 active;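 active = mean activation above a set limit carried over from the earlier primary screen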
PLCgamma1 ctr – counter-screen for PLC-beta3 inhibitors: inhibitors of human PLC-gamma1 | shares compounds with PLC-gamma1 inh | purified PLC-gamma1, fluorogenic substrate, fluorescence | inhibition, % at 12.3 µM | 3.1% of 3,300 active | AID 743258; in the data active = inhibition above about 9.5%
PLCb3 confirm – human PLC-beta3 inhibition, confirmation | shares compounds with PLC-gamma1 inh | purified PLC-beta3, fluorogenic substrate fluorescence | inhibition, % at 12.3 µM | 1% of 3,300 active
Numbers stand for hits; . = inactive; / = no result shown. Sampled rows, rich in hits. Any-hit rate of the full collection: about 1.6%. Rule as the data show it, unless noted: active = inhibition above about 11%; inactive = the rest.

SMILES | procasp7 counter | HGIII-sPLA2 inh | proCasp3 act | PLCb3 inh | PLC-gamma1 inh | others
Nc1c(C(=O)OCc2ccccc2)c2nc3ccccc3nc2n1Cc1cccs1 | . | . | . | . | .
CC1(C)CC(n2[nH]c(=O)c3c2NC(=O)CSC3c2ccccc2)CCO1 (centres undefined) | . | . | . | . | 17 | PLCgamma1 ctr=.;PLCb3 confirm=.
Cc1cc(C(=O)OC(C)C(=O)Nc2ccccc2)c(C)n1C1CC1 (centres undefined) | / | . | / | . | .
COC(=O)C1=C(c2ccc(-c3ccccc3)c(F)c2)C[C@@H]2CC[C@H]1N2C(=O)NCc1cc(C)oc1C(F)(F)F | . | . | . | . | 10.0
O=C(O)c1nn(Cc2ccc(Cl)cc2)c2ccccc12 | / | . | / | . | .
CCOC(=O)[C@]12Cc3ccccc3[C@H]1N(CCC(=O)OC)C(=O)c1cc(OC)ccc12 | / | . | / | . | .
Brc1ccccc1 | . | . | . | 11 | .
COc1ccc(-n2c(C)nc3cc(C(=O)N4CCC5(CC4)OCCO5)ccc32)cc1 | . | . | . | . | .
CN1CCN(CCC(C#N)(c2ccccc2)c2ccccc2)CC1 | . | . | . | 12 | 11 | PLCgamma1 ctr=.;PLCb3 confirm=.
CCC(C)OC(=O)c1c(N)n(Cc2cccs2)c2nc3ccccc3nc12 (centres undefined) | . | . | 23 | . | . | proCasp7 act trip=.;procasp3 conf=.
Cc1ccc(C2SCC(=O)Nc3c2c(=O)[nH]n3C2CCOC(C)(C)C2)cc1 (centres undefined) | . | . | . | . | .
CC(C)CCNC(=O)c1c(N)n(CC2CCCO2)c2nc3ccccc3nc12 (centres undefined) | . | . | 25 | . | . | proCasp7 act trip=.;procasp3 conf=.
O=c1cccc2n1CC1CC2CN(c2nc(N3CCCCC3)nc(N3CCCCC3)n2)C1 (centres undefined) | . | . | . | . | .
CCCNc1oc(-c2cccc3ccccc23)nc1C#N | 32 | . | 33 | . | . | PC3 dual counter=.;PC7 dual conf=.
CC1(C)CN(S(=O)(=O)OCC(Cl)(Cl)Cl)C(=O)N1 | . | . | . | . | 9.8
Clc1cccc(N2Cc3cc(-c4ccccc4)ccc3-n3nncc3C2)c1 | / | . | / | . | 12
CCC(C)NC(=O)c1c(N)n(Cc2ccc3c(c2)OCO3)c2nc3ccccc3nc12 (centres undefined) | . | . | 70 | . | . | proCasp7 act trip=.;procasp3 conf=.
C/C=C/CC#N | . | . | . | . | .
COC(=O)C1=C(c2ccc(OCc3ccccc3)cc2)C[C@@H]2CC[C@H]1N2C(=O)NCc1ccccc1C(F)(F)F | / | . | / | . | .
CC(C)(C)NC(=S)N1Cc2ccccc2-n2nncc2C1 | / | . | / | . | 13
COc1ccc(-c2nc3ccc(C(=O)N4CCC5(CC4)OCCO5)cc3nc2-c2ccc(OC)cc2)cc1 | 52 | . | 30 | . | . | PC3 dual counter=.;PC7 dual conf=.
COC(=O)C1=C(c2cccc(C#N)c2)C[C@@H]2CC[C@H]1N2C(=O)NCc1cc(C)oc1C(F)(F)F | . | . | . | . | .
Clc1cccc(N2Cc3cc(N4CCOCC4)ccc3-n3nncc3C2)c1 | / | . | / | . | .
